# ChEMBL document CHEMBL5724801, “EUbOPEN Chemogenomics Library - Multiplex” (2024)
# Where “and” joins values, the source holds several entries; their conditions need not be identical. Equal entries are not always repeated.
# Tested on: Fibroblast
# Experiment: Multiplex assay against human fibroblast
# Type: toxicity, cell-based
# Method in brief: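 Tubulin, mitochondrial-mass and membrane-permeability phenotypes are per cents of healthy-nucleus cells. Cells were gated by CellPathfinder machine learning into Hoechst high-intensity objects or normal cells, normal cells into healthy, pyknosed or fragmented nuclei, and pyknosed cells into mitotic or apoptotic. Before that, live cells stained at seeding with Hoechst33342, BioTracker Green Microtubule Cytoskeleton Dye, MitoTracker Red and Annexin V Alexa Fluor 680 were imaged on a CQ1 microscope at 37°C and 5% CO2 after compound addition.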
# [1] = 12 h, 1 µM, compound concentration 1 uM
# [2] = 12 h, 10 µM, compound concentration 10 uM
# [3] = 24 h, 1 µM, compound concentration 1 uM
# [4] = 24 h, 10 µM, compound concentration 10 uM
# [5] = 48 h, 1 µM, compound concentration 1 uM
# [6] = 48 h, 10 µM, compound concentration 10 uM
structure (smiles),measurement,setting,value
Cc1ccc(C(C)(O)c2nc3ccccc3s2)c(C)c1 (stereo not drawn),Population Apoptotic (%),[1],50% and 44%
same,Population Fragmented Nuclei (%),[1],8% and 22%
same,Population Healthy Nuclei (%),[1],78% and 48%
same,Population Hoechst High Intensity Objects (%),[1],0% and 5%
same,Population Membrane Permeable-Phenotype (%),[1],0% and 3%
same,Population Mitochondria Different-Phenotype (%),[1],5% and 6%
same,Population Mitotic Cells (%),[1],50% and 56%
same,Population Normal (%),[1],99% and 95%
same,Population Pyknosed Nuclei (%),[1],12% and 29%
same,Population Tubulin-Different-Phenotype (%),[1],29% and 36%
same,Total Cell Count,[1],125 and 180
same,Population Apoptotic (%),[2],44% and 22%
same,Population Fragmented Nuclei (%),[2],11% and 31%
same,Population Healthy Nuclei (%),[2],72% and 43%
same,Population Hoechst High Intensity Objects (%),[2],1% and 7%
same,Population Membrane Permeable-Phenotype (%),[2],0% and 15%
same,Population Mitochondria Different-Phenotype (%),[2],5% and 6%
same,Population Mitotic Cells (%),[2],56% and 77%
same,Population Normal (%),[2],98% and 92%
same,Population Pyknosed Nuclei (%),[2],16% and 25%
same,Population Tubulin-Different-Phenotype (%),[2],24% and 60%
same,Total Cell Count,[2],153 and 149
same,Population Apoptotic (%),[3],31% and 47%
same,Population Fragmented Nuclei (%),[3],13% and 25%
same,Population Healthy Nuclei (%),[3],73% and 54%
same,Population Hoechst High Intensity Objects (%),[3],0% and 5%
same,Population Membrane Permeable-Phenotype (%),[3],2% and 11%
same,Population Mitochondria Different-Phenotype (%),[3],7% and 5%
same,Population Mitotic Cells (%),[3],68% and 52%
same,Population Normal (%),[3],99% and 94%
same,Population Pyknosed Nuclei (%),[3],13% and 20%
same,Population Tubulin-Different-Phenotype (%),[3],22% and 43%
same,Total Cell Count,[3],139 and 173
same,Population Apoptotic (%),[4],55% and 38%
same,Population Fragmented Nuclei (%),[4],13% and 27%
same,Population Healthy Nuclei (%),[4],74% and 46%
same,Population Hoechst High Intensity Objects (%),[4],4% and 6%
same,Population Membrane Permeable-Phenotype (%),[4],3% and 12%
same,Population Mitochondria Different-Phenotype (%),[4],6% and 9%
same,Population Mitotic Cells (%),[4],44% and 61%
same,Population Normal (%),[4],95% and 93%
same,Population Pyknosed Nuclei (%),[4],12% and 25%
same,Population Tubulin-Different-Phenotype (%),[4],24% and 61%
same,Total Cell Count,[4],152 and 143
same,Population Apoptotic (%),[5],33% and 50%
same,Population Fragmented Nuclei (%),[5],16% and 28%
same,Population Healthy Nuclei (%),[5],73% and 57%
same,Population Hoechst High Intensity Objects (%),[5],4% and 3%
same,Population Membrane Permeable-Phenotype (%),[5],0% and 5%
same,Population Mitochondria Different-Phenotype (%),[5],3% and 6%
same,Population Mitotic Cells (%),[5],66% and 50%
same,Population Normal (%),[5],95% and 96%
same,Population Pyknosed Nuclei (%),[5],9% and 14%
same,Population Tubulin-Different-Phenotype (%),[5],16% and 39%
same,Total Cell Count,[5],129 and 174
same,Population Apoptotic (%),[6],53% and 43%
same,Population Fragmented Nuclei (%),[6],22% and 34%
same,Population Healthy Nuclei (%),[6],68% and 53%
same,Population Hoechst High Intensity Objects (%),[6],7%
same,Population Membrane Permeable-Phenotype (%),[6],2% and 7%
same,Population Mitochondria Different-Phenotype (%),[6],6% and 7%
same,Population Mitotic Cells (%),[6],46% and 56%
same,Population Normal (%),[6],92%
same,Population Pyknosed Nuclei (%),[6],9% and 12%
same,Population Tubulin-Different-Phenotype (%),[6],27% and 64%
same,Total Cell Count,[6],156 and 143
N#Cc1cc(F)cc(-c2nc(-c3ccc(F)cn3)no2)c1,Population Apoptotic (%),[1],28% and 38%
same,Population Fragmented Nuclei (%),[1],21% and 32%
same,Population Healthy Nuclei (%),[1],63% and 37%
same,Population Hoechst High Intensity Objects (%),[1],0% and 6%
same,Population Mitochondria Different-Phenotype (%),[1],5% and 6%
same,Population Mitotic Cells (%),[1],71% and 61%
same,Population Normal (%),[1],100% and 93%
same,Population Pyknosed Nuclei (%),[1],15% and 29%
same,Population Tubulin-Different-Phenotype (%),[1],22% and 48%
same,Total Cell Count,[1],136 and 93
same,Population Apoptotic (%),[2],48% and 28%
same,Population Fragmented Nuclei (%),[2],15% and 42%
same,Population Healthy Nuclei (%),[2],67% and 32%
same,Population Hoechst High Intensity Objects (%),[2],1% and 8%
same,Population Membrane Permeable-Phenotype (%),[2],2% and 9%
same,Population Mitochondria Different-Phenotype (%),[2],5% and 12%
same,Population Mitotic Cells (%),[2],51% and 72%
same,Population Normal (%),[2],98% and 91%
same,Population Pyknosed Nuclei (%),[2],17% and 24%
same,Population Tubulin-Different-Phenotype (%),[2],23% and 36%
same,Total Cell Count,[2],179 and 110
same,Population Apoptotic (%),[3],40% and 27%
same,Population Fragmented Nuclei (%),[3],19% and 39%
same,Population Healthy Nuclei (%),[3],68% and 38%
same,Population Hoechst High Intensity Objects (%),[3],2% and 7%
same,Population Mitochondria Different-Phenotype (%),[3],3%
same,Population Mitotic Cells (%),[3],60% and 72%
same,Population Normal (%),[3],97% and 92%
same,Population Pyknosed Nuclei (%),[3],11% and 22%
same,Total Cell Count,[3],131 and 88
same,Population Apoptotic (%),[4],70% and 35%
same,Population Healthy Nuclei (%),[4],70% and 33%
same,Population Hoechst High Intensity Objects (%),[4],4% and 11%
same,Population Membrane Permeable-Phenotype (%),[4],0% and 5%
same,Population Mitochondria Different-Phenotype (%),[4],6% and 11%
same,Population Mitotic Cells (%),[4],29% and 65%
same,Population Normal (%),[4],95% and 88%
same,Population Pyknosed Nuclei (%),[4],16% and 18%
same,Population Tubulin-Different-Phenotype (%),[4],22% and 41%
same,Total Cell Count,[4],170 and 120
same,Population Apoptotic (%),[5],61% and 50%
same,Population Fragmented Nuclei (%),[5],21% and 45%
same,Population Healthy Nuclei (%),[5],68% and 32%
same,Population Hoechst High Intensity Objects (%),[5],1% and 5%
same,Population Membrane Permeable-Phenotype (%),[5],0% and 3%
same,Population Mitochondria Different-Phenotype (%),[5],3% and 7%
same,Population Mitotic Cells (%),[5],38% and 50%
same,Population Normal (%),[5],98% and 94%
same,Population Pyknosed Nuclei (%),[5],9% and 22%
same,Population Tubulin-Different-Phenotype (%),[5],23% and 57%
same,Total Cell Count,[5],137 and 85
same,Population Apoptotic (%),[6],84% and 50%
same,Population Fragmented Nuclei (%),[6],20% and 44%
same,Population Healthy Nuclei (%),[6],63% and 38%
same,Population Hoechst High Intensity Objects (%),[6],7% and 5%
same,Population Membrane Permeable-Phenotype (%),[6],0% and 15%
same,Population Mitochondria Different-Phenotype (%),[6],11% and 5%
same,Population Normal (%),[6],92% and 94%
same,Population Pyknosed Nuclei (%),[6],16% and 17%
same,Population Tubulin-Different-Phenotype (%),[6],28% and 50%
same,Total Cell Count,[6],162 and 110
Cc1noc(-c2ccc(-c3ccc(CC(=O)O)cc3)cc2)c1NC(=O)O[C@H](C)c1ccccc1Cl,Population Apoptotic (%),[1],22% and 58%
same,Population Fragmented Nuclei (%),[1],14% and 21%
same,Population Healthy Nuclei (%),[1],77% and 60%
same,Population Hoechst High Intensity Objects (%),[1],0% and 5%
same,Population Membrane Permeable-Phenotype (%),[1],0% and 5%
same,Population Mitochondria Different-Phenotype (%),[1],1% and 2%
same,Population Mitotic Cells (%),[1],77% and 41%
same,Population Normal (%),[1],100% and 95%
same,Population Pyknosed Nuclei (%),[1],8% and 18%
same,Population Tubulin-Different-Phenotype (%),[1],10% and 26%
same,Total Cell Count,[1],106 and 140
same,Population Apoptotic (%),[2],40% and 29%
same,Population Fragmented Nuclei (%),[2],20% and 17%
same,Population Healthy Nuclei (%),[2],62% and 45%
same,Population Hoechst High Intensity Objects (%),[2],1% and 6%
same,Population Membrane Permeable-Phenotype (%),[2],1% and 2%
same,Population Mitochondria Different-Phenotype (%),[2],6% and 10%
same,Population Mitotic Cells (%),[2],60% and 70%
same,Population Normal (%),[2],98% and 93%
same,Population Pyknosed Nuclei (%),[2],17% and 36%
same,Population Tubulin-Different-Phenotype (%),[2],31% and 57%
same,Total Cell Count,[2],119 and 90
same,Population Apoptotic (%),[3],20% and 52%
same,Population Fragmented Nuclei (%),[3],16% and 30%
same,Population Healthy Nuclei (%),[3],78% and 57%
same,Population Hoechst High Intensity Objects (%),[3],0% and 2%
same,Population Membrane Permeable-Phenotype (%),[3],0% and 1%
same,Population Mitochondria Different-Phenotype (%),[3],1% and 7%
same,Population Mitotic Cells (%),[3],80% and 47%
same,Population Normal (%),[3],100% and 97%
same,Population Pyknosed Nuclei (%),[3],4% and 12%
same,Population Tubulin-Different-Phenotype (%),[3],10% and 28%
same,Total Cell Count,[3],102 and 161
same,Population Apoptotic (%),[4],50% and 32%
same,Population Fragmented Nuclei (%),[4],20% and 26%
same,Population Healthy Nuclei (%),[4],68% and 41%
same,Population Hoechst High Intensity Objects (%),[4],1%
same,Population Membrane Permeable-Phenotype (%),[4],0%
same,Population Mitochondria Different-Phenotype (%),[4],7% and 10%
same,Population Mitotic Cells (%),[4],50% and 67%
same,Population Normal (%),[4],98%
same,Population Pyknosed Nuclei (%),[4],11% and 31%
same,Population Tubulin-Different-Phenotype (%),[4],29% and 65%
same,Total Cell Count,[4],122 and 98
same,Population Apoptotic (%),[5],44% and 60%
same,Population Fragmented Nuclei (%),[5],18% and 35%
same,Population Healthy Nuclei (%),[5],73% and 55%
same,Population Hoechst High Intensity Objects (%),[5],1% and 2%
same,Population Membrane Permeable-Phenotype (%),[5],1% and 5%
same,Population Mitochondria Different-Phenotype (%),[5],1% and 3%
same,Population Mitotic Cells (%),[5],55% and 40%
same,Population Normal (%),[5],98% and 97%
same,Population Pyknosed Nuclei (%),[5],8%
same,Population Tubulin-Different-Phenotype (%),[5],16% and 25%
same,Total Cell Count,[5],112 and 171
same,Population Apoptotic (%),[6],23% and 39%
same,Population Fragmented Nuclei (%),[6],30% and 40%
same,Population Healthy Nuclei (%),[6],55% and 37%
same,Population Hoechst High Intensity Objects (%),[6],4% and 2%
same,Population Membrane Permeable-Phenotype (%),[6],2% and 0%
same,Population Mitochondria Different-Phenotype (%),[6],4% and 10%
same,Population Mitotic Cells (%),[6],76% and 60%
same,Population Normal (%),[6],95% and 97%
same,Population Pyknosed Nuclei (%),[6],13% and 22%
same,Population Tubulin-Different-Phenotype (%),[6],35% and 69%
same,Total Cell Count,[6],133 and 107
